Results as given in ChEMBL document CHEMBL2401654, “Synthesis, characterization, and biological assessment of the four stereoisomers of the H(3) receptor antagonist 5-fluoro-2-methyl-N-[2-methyl-4-(2-methyl[1,3']bipyrrolidinyl-1'-yl)phenyl]benzamide” (Bioorg Med Chem Lett, 2013).
Values after ≈ are worked out from the molar mass of the structure shown.

Tests used:
Cytochrome P450 2D6 = Cytochrome P450 2D6 (Homo sapiens, UniProt P10635); assay: Inhibition of CYP2D6 (unknown origin); type: ADME
[1] = Clearance in C57BL/6 mouse at 2 mg/kg, iv; type: ADME, organism-based; design: dose 2 mg/kg, route intravenous; conditions: in vivo
Outline: (§1)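 Male C57BL/6 mice received a single intravenous dose of 2 mg/kg, formulated at 1 mg/mL in 50% 1-methyl-2-pyrrolidinone in saline. Plasma and brain concentrations were followed to derive PK parameters. Brain to plasma ratio was calculated from AUC.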

Histamine receptor H3 = Histamine receptor H3 (Macaca mulatta, UniProt Q865E1); assay: Displacement of [3H]N-alpha-methylhistamine from recombinant rhesus monkey histamine H3 receptor transfected in CHO cell membranes after 1 hr by scintillation counting analysis
Histamine receptor H3, sequence (Q865E1 whole entry): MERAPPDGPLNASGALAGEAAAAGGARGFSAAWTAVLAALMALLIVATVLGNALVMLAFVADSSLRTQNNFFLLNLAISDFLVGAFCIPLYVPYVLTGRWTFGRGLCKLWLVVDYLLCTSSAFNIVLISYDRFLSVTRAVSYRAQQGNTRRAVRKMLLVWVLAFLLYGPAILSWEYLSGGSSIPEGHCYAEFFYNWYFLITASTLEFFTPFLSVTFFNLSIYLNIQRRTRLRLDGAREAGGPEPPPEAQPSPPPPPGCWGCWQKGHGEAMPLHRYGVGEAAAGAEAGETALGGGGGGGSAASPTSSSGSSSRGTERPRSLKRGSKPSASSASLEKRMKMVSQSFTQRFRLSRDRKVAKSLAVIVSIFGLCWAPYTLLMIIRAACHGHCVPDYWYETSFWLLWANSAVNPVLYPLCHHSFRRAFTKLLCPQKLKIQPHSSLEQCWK

Cytochrome P450 2C9 = Cytochrome P450 2C9 (Homo sapiens, UniProt P11712); assay: Inhibition of CYP2C9 (unknown origin); type: ADME
Cytochrome P450 2C9, sequence (P11712 whole entry): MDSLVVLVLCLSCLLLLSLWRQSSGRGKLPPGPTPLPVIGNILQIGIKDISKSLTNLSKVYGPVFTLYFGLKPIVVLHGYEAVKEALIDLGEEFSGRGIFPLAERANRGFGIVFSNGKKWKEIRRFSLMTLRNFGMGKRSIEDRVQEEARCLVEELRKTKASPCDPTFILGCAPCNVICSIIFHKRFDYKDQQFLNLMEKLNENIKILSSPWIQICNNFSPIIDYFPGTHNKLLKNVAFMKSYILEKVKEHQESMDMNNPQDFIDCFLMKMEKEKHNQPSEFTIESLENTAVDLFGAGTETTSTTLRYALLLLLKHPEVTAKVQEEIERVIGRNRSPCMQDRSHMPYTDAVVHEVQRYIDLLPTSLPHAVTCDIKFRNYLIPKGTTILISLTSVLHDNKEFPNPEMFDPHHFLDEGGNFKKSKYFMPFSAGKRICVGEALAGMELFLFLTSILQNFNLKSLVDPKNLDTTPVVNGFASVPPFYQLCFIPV

Mus musculus [2] = assay: Toxicity in mouse assessed as effect on body weight at 3 to 30 mg/kg, po; type: organism-based; design: dose 3-30 mg/kg, route oral; conditions: in vivo
Outline: (§2)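 Behavioral safety study in mice given single oral doses of 3, 10 and 30 mg/kg. Tremors, tail pinch response, body temperature, pupil size and body weight were scored at 2 and 6 h post dose. Clinical signs were observed over one week after dosing.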

hERG (KCNH2) = hERG (KCNH2) (Homo sapiens, UniProt Q12809); assay: Inhibition of human ERG transfected in CHO cells at 1 uM by patch clamp assay relative to control; type: cell-based; conditions: CHO cells transfected with human ERG
hERG (KCNH2), sequence (Q12809 whole entry): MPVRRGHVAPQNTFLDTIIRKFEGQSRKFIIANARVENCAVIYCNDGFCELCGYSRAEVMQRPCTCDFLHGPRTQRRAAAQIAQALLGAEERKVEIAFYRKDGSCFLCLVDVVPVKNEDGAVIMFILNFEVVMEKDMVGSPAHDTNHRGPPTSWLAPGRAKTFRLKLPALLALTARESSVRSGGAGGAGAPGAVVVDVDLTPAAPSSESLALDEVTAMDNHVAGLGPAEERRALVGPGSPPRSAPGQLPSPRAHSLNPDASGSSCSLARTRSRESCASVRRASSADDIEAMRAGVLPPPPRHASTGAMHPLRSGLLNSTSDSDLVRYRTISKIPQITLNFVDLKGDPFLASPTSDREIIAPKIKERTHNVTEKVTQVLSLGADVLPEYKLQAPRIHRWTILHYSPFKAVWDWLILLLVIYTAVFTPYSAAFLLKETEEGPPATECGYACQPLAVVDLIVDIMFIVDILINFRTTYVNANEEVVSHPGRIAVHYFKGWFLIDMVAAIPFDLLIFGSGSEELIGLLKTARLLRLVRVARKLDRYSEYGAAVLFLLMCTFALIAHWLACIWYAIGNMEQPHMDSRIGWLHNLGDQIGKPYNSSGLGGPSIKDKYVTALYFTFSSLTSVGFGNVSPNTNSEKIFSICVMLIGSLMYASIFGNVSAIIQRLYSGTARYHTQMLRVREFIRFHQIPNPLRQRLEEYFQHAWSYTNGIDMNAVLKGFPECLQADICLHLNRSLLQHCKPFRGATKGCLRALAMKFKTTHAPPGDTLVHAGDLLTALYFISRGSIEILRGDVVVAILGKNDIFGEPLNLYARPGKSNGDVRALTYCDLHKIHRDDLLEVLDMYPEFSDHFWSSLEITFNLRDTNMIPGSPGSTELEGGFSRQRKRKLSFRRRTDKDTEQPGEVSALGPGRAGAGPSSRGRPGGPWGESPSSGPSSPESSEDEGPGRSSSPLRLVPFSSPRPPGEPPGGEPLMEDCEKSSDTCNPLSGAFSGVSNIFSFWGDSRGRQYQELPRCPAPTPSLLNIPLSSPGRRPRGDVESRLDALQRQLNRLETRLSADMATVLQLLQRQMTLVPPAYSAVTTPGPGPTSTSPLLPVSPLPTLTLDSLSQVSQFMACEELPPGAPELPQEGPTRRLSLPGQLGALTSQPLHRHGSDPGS
Outline: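 Whole-cell patch clamp on CHO cells stably transfected with the human ERG gene.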

Cytochrome P450 3A4 = Cytochrome P450 3A4 (Homo sapiens, UniProt P08684); assay: Inhibition of CYP3A4 (unknown origin); type: ADME
Cytochrome P450 3A4, sequence (P08684 whole entry): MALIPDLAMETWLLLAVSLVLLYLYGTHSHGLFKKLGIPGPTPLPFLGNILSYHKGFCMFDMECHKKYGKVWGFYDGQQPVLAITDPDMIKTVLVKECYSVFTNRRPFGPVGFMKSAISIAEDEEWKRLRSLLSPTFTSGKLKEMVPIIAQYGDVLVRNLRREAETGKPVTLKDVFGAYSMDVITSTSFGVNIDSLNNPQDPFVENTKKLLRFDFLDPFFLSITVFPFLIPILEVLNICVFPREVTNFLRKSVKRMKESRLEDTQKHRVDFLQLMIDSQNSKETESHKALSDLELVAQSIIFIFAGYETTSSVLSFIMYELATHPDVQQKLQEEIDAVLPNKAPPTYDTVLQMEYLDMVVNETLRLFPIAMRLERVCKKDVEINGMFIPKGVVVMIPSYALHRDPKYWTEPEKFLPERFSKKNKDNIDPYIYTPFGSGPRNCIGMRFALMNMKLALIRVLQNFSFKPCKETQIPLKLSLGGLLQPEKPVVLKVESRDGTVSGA

[3] = Ratio of AUC (0 to 24 hrs) in C57BL/6 mouse brain to AUC (0 to 24 hrs) in C57BL/6 mouse plasma at 10 mg/kg, po; type: ADME, organism-based; design: dose 10 mg/kg, route oral; conditions: read-out: Ratio AUC
Outline: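 Male C57BL/6 mice were given a single oral dose of 10 mg/kg, formulated at 1 mg/mL in 5% DMSO/0.5% MC/0.2% tween 80. Compound levels were measured in plasma and brain over time. The brain-to-plasma ratio was calculated from AUC0-24 values.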

[4] = Tmax in C57BL/6 mouse brain at 2 mg/kg, iv; type: ADME, organism-based; design: dose 2 mg/kg, route intravenous; outline: as §1
Mus musculus [5] = assay: Toxicity in mouse assessed as appearance of tremor at 30 mg/kg, po measured at 2 hrs; type: organism-based; design: dose 30 mg/kg, route oral; conditions: in vivo; outline: as §2
Mus musculus [6] = assay: Toxicity in mouse assessed as increase in body temperature at 30 mg/kg, po measured at 6 hrs; type: organism-based; design: dose 30 mg/kg, route oral; conditions: in vivo; outline: as §2
[7] = AUC (0 to infinity) in C57BL/6 mouse brain at 10 mg/kg, po; type: ADME, organism-based; design: time infinity, dose 10 mg/kg, route oral
Outline: (§3)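 Male C57BL/6 mice were dosed orally at 10 mg/kg, formulated at 1 mg/mL in 5% DMSO/0.5% MC/0.2% tween 80. Plasma and brain were sampled for PK parameters. Brain to plasma ratio was based on AUC0-24.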

[8] = Ratio of AUC (0 to 24 hrs) in C57BL/6 mouse brain to AUC (0 to 24 hrs) in C57BL/6 mouse plasma at 2 mg/kg, iv; type: ADME, organism-based; design: dose 2 mg/kg, route intravenous; conditions: read-out: Ratio AUC
Outline: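 Male C57BL/6 mice were given a single intravenous dose of 2 mg/kg, formulated at 1 mg/mL in 50% 1-methyl-2-pyrrolidinone in saline. Plasma and brain exposure profiles were collected, and the brain-to-plasma ratio was derived from the AUC values of the two tissues.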

[9] = Genotoxicity in micronucleus (unknown origin)
[10] = Cmax in C57BL/6 mouse brain at 10 mg/kg, po; type: ADME, organism-based; design: dose 10 mg/kg, route oral; outline: as §3
[11] = Distribution coefficient, log D of the compound; type: physicochemical; conditions: octanol/water
Histamine H3 receptor = Histamine H3 receptor (Homo sapiens, UniProt Q9Y5N1); assay: Displacement of [3H]N-alpha-methylhistamine from recombinant human histamine H3 receptor transfected in CHO cell membranes after 1 hr by scintillation counting analysis
Histamine H3 receptor, sequence (Q9Y5N1 whole entry): as the sequence (Q865E1 whole entry) above, with N148D, G240A, A282V, T289A, A290T, A300V, Q442H counted along it
Outline: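 Radioligand displacement of [3H]N-α-methylhistamine using membranes from CHO cells stably transfected with recombinant human or rat H3 receptor. Ki is presented as a range of multiple experiments (n ≥ 3).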

[12] = Volume of distribution at steady state in C57BL/6 mouse at 2 mg/kg, iv; type: ADME, organism-based; design: dose 2 mg/kg, route intravenous; conditions: in vivo, read-out: Vdss; outline: as §1
[13] = AUC (0 to infinity) in C57BL/6 mouse plasma at 10 mg/kg, po; type: ADME, organism-based; design: time infinity, dose 10 mg/kg, route oral; outline: as §3
[14] = Solubility of the compound in PBS buffer at pH 7.4; type: physicochemical
Outline: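 Solubility measured in PBS at pH 7.4.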

[15] = Tmax in C57BL/6 mouse brain at 10 mg/kg, po; type: ADME, organism-based; design: dose 10 mg/kg, route oral; outline: as §3
[16] = Drug metabolism in mouse liver microsomes at 5 uM after 20 mins; type: ADME, Microsome; conditions: read-out: Drug metabolism
Outline: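 Substrate at 5 µM incubated at 37 °C for 20 min with in-house liver microsome preparations (human, mouse or rat). Reported as the percentage of parent compound metabolized.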

[17] = Cmax in C57BL/6 mouse plasma at 2 mg/kg, iv; type: ADME, organism-based; design: dose 2 mg/kg, route intravenous; outline: as §1

Cytochrome P450 2D6, sequence (P10635 whole entry): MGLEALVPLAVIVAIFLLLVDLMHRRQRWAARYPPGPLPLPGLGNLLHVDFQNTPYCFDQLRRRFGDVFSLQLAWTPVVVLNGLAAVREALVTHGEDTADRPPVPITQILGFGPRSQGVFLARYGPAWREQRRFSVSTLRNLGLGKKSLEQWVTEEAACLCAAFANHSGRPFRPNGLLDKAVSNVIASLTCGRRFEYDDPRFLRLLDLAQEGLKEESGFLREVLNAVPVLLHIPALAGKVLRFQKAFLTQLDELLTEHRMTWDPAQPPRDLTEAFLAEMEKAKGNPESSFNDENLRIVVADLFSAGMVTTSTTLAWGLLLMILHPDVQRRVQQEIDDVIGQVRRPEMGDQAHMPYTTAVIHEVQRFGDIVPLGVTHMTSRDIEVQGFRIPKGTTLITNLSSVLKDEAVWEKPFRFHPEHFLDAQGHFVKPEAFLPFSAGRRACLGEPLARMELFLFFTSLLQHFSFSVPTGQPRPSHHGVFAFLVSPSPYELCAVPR

Cc1cc(N2CC[C@H](N3CCC[C@@H]3C)C2)ccc1NC(=O)c1cc(F)ccc1C
IC50 (Cytochrome P450 2D6): > 30000 nM | clearance [1]: 60 mL/min/kg | Ki (Histamine receptor H3): 2.5 nM | IC50 (Cytochrome P450 2C9): > 30000 nM | Activity (Mus musculus [2]): Non-toxic | inhibition at 1 µM (hERG (KCNH2)): 43.4% | IC50 (Cytochrome P450 3A4): > 30000 nM | Kp [3]: 4.6 | Tmax [4]: 4.98 min | Activity (Mus musculus [5]): Toxic | Activity (Mus musculus [6]): Toxic | AUC(0-inf) [7]: 18000 ng·h/mL | Kp [8]: 4.7 | Activity [9]: Non-toxic | Cmax [10]: 4290 ng/mL | logD [11]: 2.09 | Ki (Histamine H3 receptor): 3.4 nM | Vd [12]: 5.2 L/kg | AUC(0-inf) [13]: 4000 ng·h/mL | solubility [14]: 293 µg/mL (≈ 742 µM) | Tmax [15]: 60 min | metabolised at 20 min, 5 µM [16]: 19% | Cmax [17]: 2000 ng/mL
